Experiments:
[1] = target: T1, Tyrosine-protein phosphatase non-receptor type 1 (Homo sapiens, UniProt P18031); assay: Inhibition of PTP1B by pNPP assay
T1 sequence (P18031 whole entry): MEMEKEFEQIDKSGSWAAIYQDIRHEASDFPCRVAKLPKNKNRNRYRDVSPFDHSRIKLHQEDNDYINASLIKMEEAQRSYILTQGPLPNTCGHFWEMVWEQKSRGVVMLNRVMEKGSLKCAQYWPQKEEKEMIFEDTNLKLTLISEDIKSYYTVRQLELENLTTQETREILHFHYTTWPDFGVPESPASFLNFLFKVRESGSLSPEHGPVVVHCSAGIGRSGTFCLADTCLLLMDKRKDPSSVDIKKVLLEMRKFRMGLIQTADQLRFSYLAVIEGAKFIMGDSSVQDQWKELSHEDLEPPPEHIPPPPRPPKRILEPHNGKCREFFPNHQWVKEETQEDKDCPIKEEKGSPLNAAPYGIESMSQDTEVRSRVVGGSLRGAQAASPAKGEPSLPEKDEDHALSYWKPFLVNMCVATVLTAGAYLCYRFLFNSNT

[2] = target: T2, Tyrosine-protein phosphatase non-receptor type 1 (Homo sapiens) (UniProt P18031); assay: Increase in phosphorylation level of human insulin receptor transfected in HEK293 cells at 80 uM; assay type: functional, cell-based
T2 sequence (whole entry): T1 sequence (P18031 whole entry)
How it was run: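 HEK293-MSR cells cotransfected with full-length human PTP1B and insulin receptor plasmids, attached 24 h, then treated 16 h in serum-free DMEM (0.4% DMSO final). Lysed on ice; IR phosphorylated at Y1162/Y1163 measured by ELISA and normalized to total protein (BCA). Expressed as fold shift; averages of triplicates from the same day.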

[3] = Permeability across Caco-2 cell membrane; assay type: ADME, cell-based; settings: human, read-out: permeability

IC50 [1] | Activity [2] | Papp [3] | SMILES
160 nM |  |  | O=C1CC(c2ccc(CC(NS(=O)(=O)c3cc(Cl)ccc3Cl)c3nc4ccccc4[nH]3)cc2)S(=O)(=O)N1 (stereo not given)
15 nM | 1.1 | < 0.1 ×10⁻⁶ cm/s | O=C1C[C@@H](c2ccc(C[C@H](NS(=O)(=O)c3cccc(F)c3)c3nc4ccccc4[nH]3)cc2F)S(=O)(=O)[N-]1.[Na+]
77 nM |  |  | O=C1CC(c2ccc(CC(NS(=O)(=O)c3cccc(Br)c3)c3nc4ccccc4[nH]3)cc2)S(=O)(=O)N1 (stereo not given)
940 nM |  |  | CC(=O)N[C@@H](Cc1ccc([C@@H]2CC(=O)NS2(=O)=O)cc1)c1nc2ccccc2[nH]1
80 nM |  |  | O=C1CC(c2ccc(CC(NS(=O)(=O)c3ccc(F)cc3)c3nc4ccccc4[nH]3)cc2)S(=O)(=O)N1 (stereo not given)
240 nM |  |  | O=C1CC(c2ccc(CC(NS(=O)(=O)c3cccc(Cl)c3Cl)c3nc4ccccc4[nH]3)cc2)S(=O)(=O)N1 (stereo not given)
140 nM |  |  | O=C1CC(c2ccc(CC(NS(=O)(=O)c3cc(F)ccc3F)c3nc4ccccc4[nH]3)cc2)S(=O)(=O)N1 (stereo not given)
63 nM |  |  | N#Cc1ccc(S(=O)(=O)NC(Cc2ccc(C3CC(=O)NS3(=O)=O)cc2)c2nc3ccccc3[nH]2)cc1 (stereo not given)
18 nM | 1.4 | < 0.1 ×10⁻⁶ cm/s | Cc1cc(C[C@H](NS(=O)(=O)c2ccccc2C#N)c2nc3ccccc3[nH]2)ccc1[C@@H]1CC(=O)[N-]S1(=O)=O.[Na+]
160 nM |  |  | O=C1CC(c2ccc(CC(NS(=O)(=O)c3ccccc3Cl)c3nc4ccccc4[nH]3)cc2)S(=O)(=O)N1 (stereo not given)
110 nM |  |  | O=C1CC(c2ccc(CC(NS(=O)(=O)c3ccc(Cl)cc3)c3nc4ccccc4[nH]3)cc2)S(=O)(=O)N1 (stereo not given)
150 nM |  |  | COC(=O)c1ccc2[nH]c(C(Cc3ccc(C4CC(=O)NS4(=O)=O)cc3)NS(=O)(=O)c3ccc(-c4ccccc4)cc3)nc2c1 (stereo not given)
600 nM |  |  | O=C(CCc1ccccc1)N[C@@H](Cc1ccc([C@@H]2CC(=O)NS2(=O)=O)cc1)c1nc2ccccc2[nH]1
160 nM |  |  | O=C1CC(c2ccc(CC(NS(=O)(=O)c3ccc(-c4ccccc4)cc3)c3nc4cc(C(F)(F)F)ccc4[nH]3)cc2)S(=O)(=O)N1 (stereo not given)
32 nM | 1 | 0.4 ×10⁻⁶ cm/s | O=C1C[C@@H](c2ccc(C[C@H](NS(=O)(=O)c3ccccc3)c3nc4ccccc4[nH]3)cc2)S(=O)(=O)[N-]1.[Na+]
240 nM |  |  | O=C1CC(c2ccc(CC(NS(=O)(=O)c3ccc(-c4ccccc4)cc3)c3nc4c(O)cccc4[nH]3)cc2)S(=O)(=O)N1 (stereo not given)
85 nM |  |  | Cc1cccc(S(=O)(=O)NC(Cc2ccc(C3CC(=O)NS3(=O)=O)cc2)c2nc3ccccc3[nH]2)c1 (stereo not given)
240 nM |  |  | CC(=O)N[C@@H](Cc1ccccc1)C(=O)N[C@@H](Cc1ccc([C@@H]2CC(=O)NS2(=O)=O)cc1)C(N)=O
48 nM |  |  | COc1cccc(S(=O)(=O)NC(Cc2ccc(C3CC(=O)NS3(=O)=O)cc2)c2nc3ccccc3[nH]2)c1 (stereo not given)

IC50 [1] | Activity [2] | Papp [3] | SMILES
160 nM |  |  | O=C1CC(c2ccc(CC(NS(=O)(=O)c3c(F)cccc3F)c3nc4ccccc4[nH]3)cc2)S(=O)(=O)N1 (stereo not given)
110 nM |  |  | O=C1CC(c2ccc(CC(NS(=O)(=O)c3ccc(Br)cc3)c3nc4ccccc4[nH]3)cc2)S(=O)(=O)N1 (stereo not given)
460 nM |  |  | CC(C)(C)c1cccc2[nH]c(C(Cc3ccc(C4CC(=O)NS4(=O)=O)cc3)NS(=O)(=O)c3ccc(-c4ccccc4)cc3)nc12 (stereo not given)
10 nM | 2.3 | 0.3 ×10⁻⁶ cm/s | O=C1CC(c2ccc(C[C@H](NS(=O)(=O)c3cccc(C(F)(F)F)c3)c3nc4cc(Cl)ccc4[nH]3)cc2F)S(=O)(=O)[N-]1.[Na+] (stereo not given in full)
45 nM |  |  | N#Cc1ccccc1S(=O)(=O)NC(Cc1ccc(C2CC(=O)NS2(=O)=O)cc1)c1nc2ccccc2[nH]1 (stereo not given)
16 nM | 2 | < 0.1 ×10⁻⁶ cm/s | Cc1cc(C[C@H](NS(=O)(=O)c2ccc(Br)c(C(F)(F)F)c2)c2nc3ccccc3[nH]2)ccc1[C@@H]1CC(=O)[N-]S1(=O)=O.[Na+]
140 nM |  |  | Cc1ccc2[nH]c(C(Cc3ccc(C4CC(=O)NS4(=O)=O)cc3)NS(=O)(=O)c3ccc(-c4ccccc4)cc3)nc2c1 (stereo not given)
76 nM | 1.9 | 0.2 ×10⁻⁶ cm/s | Cc1cc(C[C@H](NS(=O)(=O)c2cccc(Cl)c2)c2nc3ccccc3[nH]2)ccc1[C@@H]1CC(=O)[N-]S1(=O)=O.[Na+]
130 nM |  |  | COc1ccc2[nH]c(C(Cc3ccc(C4CC(=O)NS4(=O)=O)cc3)NS(=O)(=O)c3ccc(-c4ccccc4)cc3)nc2c1 (stereo not given)
110 nM |  |  | O=C1CC(c2ccc(CC(NS(=O)(=O)c3ccc(F)c(F)c3)c3nc4ccccc4[nH]3)cc2)S(=O)(=O)N1 (stereo not given)
130 nM |  |  | O=C1CC(c2ccc(CC(NS(=O)(=O)c3ccccc3C(F)(F)F)c3nc4ccccc4[nH]3)cc2)S(=O)(=O)N1 (stereo not given)
67 nM |  |  | O=C1CC(c2ccc(CC(NS(=O)(=O)c3cccc(C(F)(F)F)c3)c3nc4ccccc4[nH]3)cc2)S(=O)(=O)N1 (stereo not given)
43 nM |  |  | O=C1CC(c2ccc(CC(NS(=O)(=O)c3cccc(F)c3)c3nc4ccccc4[nH]3)cc2)S(=O)(=O)N1 (stereo not given)
80 nM |  |  | O=C1CC(c2ccc(CC(NS(=O)(=O)c3ccc(-c4ccccc4)cc3)c3nc4ccccc4[nH]3)cc2)S(=O)(=O)N1 (stereo not given)
80 nM |  |  | Cc1ccc(S(=O)(=O)NC(Cc2ccc(C3CC(=O)NS3(=O)=O)cc2)c2nc3ccccc3[nH]2)cc1 (stereo not given)
 | 1 |  | Cc1cc(C[C@H](NS(=O)(=O)c2ccccc2)c2nc3ccccc3[nH]2)ccc1[C@H]1CC(=O)NS1(=O)=O
94 nM |  |  | COc1ccc(S(=O)(=O)NC(Cc2ccc(C3CC(=O)NS3(=O)=O)cc2)c2nc3ccccc3[nH]2)cc1 (stereo not given)
51 nM |  |  | O=C1CC(c2ccc(CC(NS(=O)(=O)c3cc(Cl)cc(Cl)c3)c3nc4ccccc4[nH]3)cc2)S(=O)(=O)N1 (stereo not given)
190 nM |  |  | Cc1cccc2[nH]c(C(Cc3ccc(C4CC(=O)NS4(=O)=O)cc3)NS(=O)(=O)c3ccc(-c4ccccc4)cc3)nc12 (stereo not given)

IC50 [1] | Activity [2] | Papp [3] | SMILES
300 nM |  |  | Cc1ccccc1S(=O)(=O)NC(Cc1ccc(C2CC(=O)NS2(=O)=O)cc1)c1nc2ccccc2[nH]1 (stereo not given)
280 nM |  |  | O=C1CC(c2ccc(CC(NS(=O)(=O)c3ccc(Cl)cc3Cl)c3nc4ccccc4[nH]3)cc2)S(=O)(=O)N1 (stereo not given)
340 nM | 0.7 | < 0.1 ×10⁻⁶ cm/s | O=C1CC(c2ccc(C[C@H](NS(=O)(=O)c3ccccc3)c3nc4ccccc4[nH]3)cc2Br)S(=O)(=O)[N-]1.[Na+] (stereo not given in full)
120 nM |  |  | O=C1CC(c2ccc(CC(NS(=O)(=O)c3ccccc3F)c3nc4ccccc4[nH]3)cc2)S(=O)(=O)N1 (stereo not given)
110 nM |  |  | O=C1CC(c2ccc(CC(NS(=O)(=O)c3ccc(F)cc3F)c3nc4ccccc4[nH]3)cc2)S(=O)(=O)N1 (stereo not given)
120 nM |  |  | O=C1CC(c2ccc(CC(NS(=O)(=O)c3ccc(-c4ccccc4)cc3)c3nc4cc(F)ccc4[nH]3)cc2)S(=O)(=O)N1 (stereo not given)
590 nM |  |  | CS(=O)(=O)N[C@@H](Cc1ccc([C@@H]2CC(=O)NS2(=O)=O)cc1)c1nc2ccccc2[nH]1
51 nM |  |  | O=C1CC(c2ccc(CC(NS(=O)(=O)c3ccc(C(F)(F)F)cc3)c3nc4ccccc4[nH]3)cc2)S(=O)(=O)N1 (stereo not given)
72 nM |  |  | O=C1CC(c2ccc(CC(NS(=O)(=O)c3cc(F)cc(F)c3)c3nc4ccccc4[nH]3)cc2)S(=O)(=O)N1 (stereo not given)
50 nM | 1 | < 0.1 ×10⁻⁶ cm/s | O=C1C[C@@H](c2ccc(C[C@H](NS(=O)(=O)c3ccccc3)c3nc4ccccc4[nH]3)cc2Cl)S(=O)(=O)[N-]1.[Na+]
460 nM |  |  | O=C1CC(c2ccc(CC(NS(=O)(=O)c3c(Cl)cccc3Cl)c3nc4ccccc4[nH]3)cc2)S(=O)(=O)N1 (stereo not given)
 | 2.8 | 0.4 ×10⁻⁶ cm/s | Cc1cc(C[C@H](NS(=O)(=O)c2ccccc2)c2nc3ccccc3[nH]2)ccc1[C@@H]1CC(=O)[N-]S1(=O)=O.[Na+]
79 nM |  |  | O=C1CC(c2ccc(CC(NS(=O)(=O)c3ccc(Cl)c(Cl)c3)c3nc4ccccc4[nH]3)cc2)S(=O)(=O)N1 (stereo not given)
53 nM |  |  | N#Cc1ccc2nc(C(Cc3ccc(C4CC(=O)NS4(=O)=O)cc3)NS(=O)(=O)c3ccc(-c4ccccc4)cc3)[nH]c2c1 (stereo not given)
60 nM |  |  | O=C1CC(c2ccc(CC(NS(=O)(=O)c3cccc(Cl)c3)c3nc4ccccc4[nH]3)cc2)S(=O)(=O)N1 (stereo not given)
18 nM | 1.6 | 0.2 ×10⁻⁶ cm/s | O=C1CC(c2ccc(C[C@H](NS(=O)(=O)c3ccccc3)c3nc4ccccc4[nH]3)cc2F)S(=O)(=O)[N-]1.[Na+] (stereo not given in full)
140 nM |  |  | O=C1CC(c2ccc(CC(NS(=O)(=O)c3ccc(-c4ccccc4)cc3)c3nc4cc(Cl)ccc4[nH]3)cc2)S(=O)(=O)N1 (stereo not given)
170 nM |  |  | O=C1CC(c2ccc(CC(NS(=O)(=O)c3ccccc3Br)c3nc4ccccc4[nH]3)cc2)S(=O)(=O)N1 (stereo not given)

— ChEMBL document CHEMBL1138056, “Potent benzimidazole sulfonamide protein tyrosine phosphatase 1B inhibitors containing the heterocyclic (S)-isothiazolidinone phosphotyrosine mimetic” (J Med Chem, 2006)
